Results from ChEMBL document CHEMBL4000162, “Arborinane Triterpenoids from Rubia philippinensis Inhibit Proliferation and Migration of Vascular Smooth Muscle Cells Induced by the Platelet-Derived Growth Factor” (J Nat Prod, 2016).
The source made the active and inactive calls. No cut-off for these calls is given here.

Experiments:
[1] = Antiproliferative activity against PDGF-BB-stimulated rat VSMC at 5 uM preincubated for 24 hrs followed by PDGF-BB addition measured after 24 hrs by MTT assay relative to control; format: functional
How it was run: (§1)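 Rat aortic VSMCs seeded at 3.5 × 10^4 cells/mL and grown in DMEM/10% FBS at 37 °C to 70% confluence. Serum-starved 24 h, given compound for 24 h (paclitaxel 1 μM reference), then stimulated with 25 ng/mL PDGF-BB for 24 h. MTT 5 mg/mL in serum-free DMEM for 4 h, DMSO solubilisation, absorbance read at 565 nm. Means ± SEM of triplicates.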

[2] = tested on: VSMC; test: Antimigratory activity against PDGF-BB-stimulated rat VSMC at 10 to 30 uM preincubated for 2 hrs followed by PDGF-BB addition measured after 48 hrs by scratch wound-healing assay; format: functional, cell-based
How it was run: (§2)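 Rat aortic VSMCs (enzymatic dispersion; DMEM, 10% FBS) grown in 12-well plates to >90% confluence, serum-starved 24 h, scratched with two lines and imaged at 0 h. Pretreated 2 h with compound (paclitaxel 1 μM as reference), then 25 ng/mL PDGF-BB for 48 h. Fixed in 100% MeOH, stained with 0.5% crystal violet, migration area quantified from images. Means ± SEM of triplicate experiments.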

[3] = Cytotoxicity against rat VSMC assessed as decrease in cell viability at 10 to 30 uM after 48 hrs by MTT assay; format: cell-based
How it was run: (§3)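 Rat aortic VSMCs seeded at 3.5 × 10^4 cells/mL in DMEM/10% FBS and grown to 70% confluence, then serum-free for 24 h. Exposed to compound for 48 h without PDGF (digitonin 100 μg/mL reference). Viability by MTT: 5 mg/mL for 4 h, DMSO, absorbance at 565 nm. Means ± SEM.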

[4] = tested on: VSMC; test: Antiproliferative activity against PDGF-BB-stimulated rat VSMC at 10 to 30 uM preincubated for 24 hrs followed by PDGF-BB addition measured after 24 hrs by MTT assay; format: functional, cell-based; how it was run: as §1
[5] = Cytotoxicity against rat VSMC assessed as decrease in cell viability at 5 uM after 48 hrs by MTT assay; format: cell-based; how it was run: as §3
[6] = (§4) Antimigratory activity against PDGF-BB-stimulated rat VSMC at 30 uM preincubated for 2 hrs followed by PDGF-BB addition measured after 48 hrs by scratch wound-healing assay; format: functional; how it was run: as §2
[7] = tested on: VSMC; test: Antimigratory activity against PDGF-BB-stimulated rat VSMC preincubated for 2 hrs followed by PDGF-BB addition measured after 48 hrs by photograph-based scratch wound-healing assay; format: functional, cell-based; how it was run: as §2
[8] = tested on: VSMC; test: Antimigratory activity against PDGF-BB-stimulated rat VSMC preincubated for 2 hrs followed by PDGF-BB addition measured after 48 hrs by scratch wound-healing assay; format: functional, cell-based; how it was run: as §2
[9] = Antimigratory activity against PDGF-BB-stimulated rat VSMC at 10 uM preincubated for 2 hrs followed by PDGF-BB addition measured after 48 hrs by scratch wound-healing assay; format: functional; how it was run: as §2
[10] = tested on: VSMC; test: as §4; format: functional; how it was run: as §2
[11] = Cytotoxicity against rat VSMC assessed as decrease in cell viability at 30 uM after 48 hrs by MTT assay; format: cell-based; how it was run: as §3
[12] = tested on: VSMC; test: Antiproliferative activity against PDGF-BB-stimulated rat VSMC at 30 uM preincubated for 24 hrs followed by PDGF-BB addition measured after 24 hrs by MTT assay; format: functional, cell-based; how it was run: as §1

Compound: CC(C)[C@@H]1C[C@@H]2OC[C@]13CC[C@@]1(C)[C@H]4C(=CC[C@]1(C)[C@@H]23)[C@@]1(C)CC[C@H](O)C(C)(C)[C@@H]1C[C@@H]4O
- inhibition at 5 µM [1]: 62.6%
- Activity [2]: Active
- Activity [3]: Toxic
- inhibition [4]: Active
- Activity [5]: Non-Toxic

Compound: CC(=O)O[C@H]1CC[C@]2(C)C3=CC[C@]4(C)[C@H]5[C@H](O)C[C@@H](C(C)C)[C@]5(CO)CC[C@@]4(C)[C@@H]3[C@@H](O)C[C@H]2C1(C)C
- Activity [6]: 57.6%
- Activity [7]: Dose-dependent effect
- Activity [3]: Non-Toxic
- Activity [8]: Dose-dependent effect
- Activity [9]: 38.5%

Compound: CC(=O)OC[C@@]12CC[C@@]3(C)[C@H]4C(=CC[C@]3(C)[C@H]1[C@H](O)C[C@H]2C(C)C)[C@@]1(C)CC[C@H](OC(C)=O)C(C)(C)[C@@H]1C[C@@H]4O
- Activity [10]: Active
- Activity [11]: Toxic
- inhibition [12]: Active

Compound: CC(=O)O[C@@H]1C[C@@H](C(C)C)[C@]2(C)CC[C@@]3(C)[C@H]4C(=CC[C@]3(C)[C@@H]12)[C@@]1(C)C=CC(=O)C(C)(C)[C@@H]1C[C@@H]4O
- inhibition at 5 µM [1]: 41.1%
- Activity [3]: Toxic
- inhibition [4]: Active
- Activity [5]: Non-Toxic

Compound: CC(=O)O[C@@H]1C[C@@H](C(C)C)[C@]2(C)CC[C@@]3(C)[C@H]4C(=CC[C@]3(C)[C@@H]12)[C@@]1(C)CC[C@H](O)C(C)(C)[C@@H]1C[C@@H]4O
- Activity [2]: Active
- Activity [3]: Toxic
- inhibition [4]: Active
